In series [1] the test system is MC65. Briefly: Neuroprotective activity in tetracycline-removed human MC65 cells assessed as protection against amyloid beta aggregate-induced cytotoxicity at 0.3 uM after 72 hrs by MTT assay. The series is classed as functional, cell-based. In a few lines: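 Single-concentration screen: MC65 cells given 0.3 μM compound under +TC or −TC conditions for 72 h, viability read by MTT. Reported as mean percentage viability (n = 3) relative to parallel +TC cultures at 100%; error bars SEM.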
On the technique in general: Formazan colour is commonly taken as a measure of viable cells.

A short description of series [2]: Binding affinity to Zn2+ assessed as formation of metal complexes at 50 uM after 10 mins by UV-vis spectrum analysis. The series is classed as physicochemical. In a few lines:
(§1)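 50 μM compound incubated with 60 μM CuSO4, FeCl2 or ZnCl2 at room temperature for 10 min. UV−vis spectrum recorded from 300 to 550 nm; complexation judged from spectral change versus metal-free spectrum.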

The nature of series [3]: Binding affinity to Fe2+ assessed as formation of metal complexes at 50 uM after 10 mins by UV-vis spectrum analysis. The series is classed as physicochemical. In a few lines: as §1
A short description of series [4]: Binding affinity to Cu2+ assessed as formation of metal complexes at 50 uM after 10 mins by UV-vis spectrum analysis. The series is classed as physicochemical. In a few lines: as §1
Series [5] relates to MC65. Briefly: Antioxidant activity in tetracycline-removed human MC65 cells assessed as suppression of oxidative stress after 48 hrs by DCFH-DA assay. The series is classed as functional, cell-based. In a few lines: (§2)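 MC65 human neuroblastoma cells dosed under +TC or −TC (TC withdrawn) for 48 h, then loaded with 25 μM DCFH-DA. Cellular fluorescence measured by flow cytometry. Expressed as mean percentage of fluorescence intensity (n = 3), parallel +TC cultures set at 100%; error bars SEM.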

A short description of series [6]: Antioxidant activity in tetracycline-removed human MC65 cells assessed as suppression of oxidative stress at 0.1 uM after 48 hrs by DCFH-DA assay. The series is classed as functional. In a few lines: as §2
Series [7] concerns MC65. Put plainly: Effect on C99 expression in tetracycline-removed human MC65 cells at 0.3 to 1 uM after 30 hrs by Western blot analysis. The series is classed as functional, cell-based. Background: In western blotting, separated proteins are transferred to a membrane and probed.
For series [8], the system named is MC65. Put plainly: Inhibition of amyloid beta oligomer production in tetracycline-removed human MC65 cells after 30 hrs by Western blot analysis. The series is classed as functional, cell-based. In a few lines: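 Compounds added immediately after tetracycline removal, MC65 cells cultured 30 h. Lysates Western blotted with 6E10 antibody; three oligomer bands quantified by densitometry, normalized to α-tubulin, and expressed relative to −TC control set at 100%. Image from one of two independent experiments.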

Series [9] is described as follows: Neuroprotective activity in tetracycline-removed human MC65 cells assessed as protection against amyloid beta aggregate-induced cytotoxicity after 72 hrs by MTT assay. The following applies: MC65, 72 h. The series is classed as functional, cell-based. In a few lines:
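MC65 cells kept in +TC or −TC medium with compound across a concentration series for 72 h; viability by MTT. Mean percentage viability (n = 3), parallel +TC cultures as 100%, SEM error bars; EC50 taken from dose–response.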

The test system of series [10] is MC65. Briefly: Antioxidant activity in tetracycline-removed human MC65 cells assessed as suppression of oxidative stress at 0.1 to 3 uM after 48 hrs by DCFH-DA assay. The series is classed as functional, cell-based. In a few lines: as §2

Experimental findings from ChEMBL document CHEMBL2177087, “Bivalent ligands targeting multiple pathological factors involved in Alzheimer's disease” (ACS Med Chem Lett, 2012) are described below.

As usually defined, the EC50 is the midpoint of the concentration-response curve.

Activity calls are given as the source filed them. The rule behind the calls is not given here.

Consider `COc1cc(/C=C/C(=O)/C=C(O)/C=C/c2ccc(OCc3cn(CCCC(=O)NCCCCN[C@H]4CC[C@@]5(C)C(=CC[C@H]6[C@@H]7CC[C@H]([C@H](C)CCCC(C)C)[C@@]7(C)CC[C@@H]65)C4)nn3)c(OC)c2)ccc1O`, for which, in the series on MC65 [1], the outcome was Active.

On to `COc1cc(/C=C/C(=O)/C(Cc2cn(CCCC(=O)NCCCCN[C@H]3CC[C@@]4(C)C(=CC[C@H]5[C@@H]6CC[C@H]([C@H](C)CCCC(C)C)[C@@]6(C)CC[C@@H]54)C3)nn2)=C(O)/C=C/c2ccc(O)c(OC)c2)ccc1O`, for which, in the series on MC65 [1], the result was Active.

`COc1cc(/C=C/C(=O)/C(Cc2cn(CCCCCCNC(=O)COCC(=O)NCCCCCCN[C@H]3CC[C@@]4(C)C(=CC[C@H]5[C@@H]6CC[C@H]([C@H](C)CCCC(C)C)[C@@]6(C)CC[C@@H]54)C3)nn2)=C(O)/C=C/c2ccc(O)c(OC)c2)ccc1O`: the result in the series on MC65 [1] was Active.

Regarding `COc1cc(/C=C/C(=O)/C=C(O)/C=C/c2ccc(OCc3cn(CCCCNC(=O)COCC(=O)NCCCCN[C@H]4CC[C@@]5(C)C(=CC[C@H]6[C@@H]7CC[C@H]([C@H](C)CCCC(C)C)[C@@]7(C)CC[C@@H]65)C4)nn3)c(OC)c2)ccc1O`, in the series with MC65 [1], the outcome was Active.

Take `COc1cc(/C=C/C(=O)/C(Cc2cn(CCNC(=O)COCC(=O)NCCCCN[C@H]3CC[C@@]4(C)C(=CC[C@H]5[C@@H]6CC[C@H]([C@H](C)CCCC(C)C)[C@@]6(C)CC[C@@H]54)C3)nn2)=C(O)/C=C/c2ccc(O)c(OC)c2)ccc1O`: the Activity entry in series [2] was “Active”; in series [3] it was “Active”; in [4], “Active”; in the series on MC65 [5] it was “Dose-dependent effect”; in series [6] it was 35%. The result with MC65 [7] was inactive. Besides, in the series on MC65 [8], the inhibition entry was “Dose-dependent effect”. In series [9], the EC50 turned out to be 83 nM. Moreover, in the series with MC65 [1], the outcome was Active.

As to `COc1cc(/C=C/C(=O)/C(Cc2cn(CCCCNC(=O)COCC(=O)NCCCCN[C@H]3CC[C@@]4(C)C(=CC[C@H]5[C@@H]6CC[C@H]([C@H](C)CCCC(C)C)[C@@]6(C)CC[C@@H]54)C3)nn2)=C(O)/C=C/c2ccc(O)c(OC)c2)ccc1O`, the outcome with MC65 [10] and in the series with MC65 [1] was Active. Moreover, the result with MC65 [7] was inactive. Also, the inhibition result in the series with MC65 [8] was “Dose-dependent effect”. In addition, the EC50 in series [9] turned out to be 160 nM.

In the case of `COc1cc(/C=C/C(=O)/C=C(O)/C=C/c2ccc(OCc3cn(CCCCCCNC(=O)COCC(=O)NCCCCN[C@H]4CC[C@@]5(C)C(=CC[C@H]6[C@@H]7CC[C@H]([C@H](C)CCCC(C)C)[C@@]7(C)CC[C@@H]65)C4)nn3)c(OC)c2)ccc1O`, in the series on MC65 [1], the result was Active.

Take `COc1cc(/C=C/C(=O)/C=C(O)/C=C/c2ccc(OCc3cn(CCCCCCNC(=O)COCC(=O)NCCCCCCN[C@H]4CC[C@@]5(C)C(=CC[C@H]6[C@@H]7CC[C@H]([C@H](C)CCCC(C)C)[C@@]7(C)CC[C@@H]65)C4)nn3)c(OC)c2)ccc1O`: the result with MC65 [1] was Active.

On to `COc1cc(/C=C/C(=O)/C(Cc2cn(CCCCCCNC(=O)CCNC(=O)CCNC(=O)CO[C@H]3CC[C@@]4(C)C(=CC[C@H]5[C@@H]6CC[C@H]([C@H](C)CCCC(C)C)[C@@]6(C)CC[C@@H]54)C3)nn2)=C(O)/C=C/c2ccc(O)c(OC)c2)ccc1O`, for which the Activity result in [2] is on record as “Not Active”; in [3], “Active”; in series [4], “Active”. Besides, the EC50 in [9] came out at 3000 nM.

Regarding `COc1cc(/C=C/C(=O)/C=C(O)/C=C/c2ccc(OCc3cn(CCNC(=O)COCC(=O)NCCCCN[C@H]4CC[C@@]5(C)C(=CC[C@H]6[C@@H]7CC[C@H]([C@H](C)CCCC(C)C)[C@@]7(C)CC[C@@H]65)C4)nn3)c(OC)c2)ccc1O`, in the series on MC65 [1], the outcome was Active.

Take `COc1cc(/C=C/C(=O)/C(Cc2cn(CCCCCCNC(=O)COCC(=O)NCCCCN[C@H]3CC[C@@]4(C)C(=CC[C@H]5[C@@H]6CC[C@H]([C@H](C)CCCC(C)C)[C@@]6(C)CC[C@@H]54)C3)nn2)=C(O)/C=C/c2ccc(O)c(OC)c2)ccc1O`: the outcome in the series on MC65 [10] and with MC65 [1] was Active. Moreover, the result in the series on MC65 [7] was inactive. In addition, the inhibition result with MC65 [8] was “Dose-dependent effect”. Also, the EC50 in series [9] is 300 nM.
